Data reported in ChEMBL document CHEMBL4680093 (J Med Chem, 2016).
Calls of active or inactive are those of the source. The calls are words filed in the database; no cut-off is given here.

Legend:
Cytochrome P450 2C9 = Cytochrome P450 2C9 (Homo sapiens, UniProt P11712); assay: Inhibition of CYP2C9 in pooled human liver microsomes using diclofenac as substrate in presence of NADPH incubated for 10 mins by LC-MS/MS analysis
Cytochrome P450 1A2 = biological target: T1, Cytochrome P450 1A2 (Homo sapiens, UniProt P05177); assay: Inhibition of CYP1A2 in pooled human liver microsomes using phenacetin as substrate in presence of NADPH incubated for 10 mins by LC-MS/MS analysis
T1 sequence (P05177 whole entry): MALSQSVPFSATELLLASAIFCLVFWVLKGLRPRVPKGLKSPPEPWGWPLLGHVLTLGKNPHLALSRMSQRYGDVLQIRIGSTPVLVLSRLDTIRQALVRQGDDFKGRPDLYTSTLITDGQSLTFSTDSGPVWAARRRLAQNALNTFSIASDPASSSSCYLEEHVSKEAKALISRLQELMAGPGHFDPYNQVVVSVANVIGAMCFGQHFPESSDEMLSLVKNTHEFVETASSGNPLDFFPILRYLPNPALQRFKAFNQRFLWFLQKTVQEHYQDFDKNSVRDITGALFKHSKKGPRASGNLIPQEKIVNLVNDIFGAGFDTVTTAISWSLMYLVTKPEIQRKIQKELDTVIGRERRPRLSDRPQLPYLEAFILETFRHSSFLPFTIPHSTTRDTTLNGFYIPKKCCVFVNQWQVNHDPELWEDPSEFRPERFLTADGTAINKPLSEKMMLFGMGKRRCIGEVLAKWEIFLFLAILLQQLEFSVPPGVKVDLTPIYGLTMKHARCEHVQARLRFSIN

Cytochrome P450 2D6 = Cytochrome P450 2D6 (Homo sapiens, UniProt P10635); assay: Inhibition of CYP2D6 in pooled human liver microsomes using dextromethorphan as substrate in presence of NADPH incubated for 10 mins by LC-MS/MS analysis
[1] = Metabolic stability in mouse liver microsomes assessed as compound remaining after 30 mins; format: ADME, Microsome; settings: read-out: Stabilty
[2] = In-vivo inhibition of 11beta-HSD1 activity in C57BL/6 mouse epididymal fat assessed as reduction in cortisone to-cortisol conversion at 10 mg/kg, po measured after 2 hrs by ELISA; format: functional; settings: C57BL/6, Epididymal fat pad
In short: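 Male C57BL/6 mice dosed orally once at 3, 10 or 30 mg/kg in sterile water containing 0.5% methylcellulose and 1% Tween80, then sacrificed at 2 or 6 h. Liver and epididymal fat pads incubated ex vivo in culture medium containing cortisone. Cortisol formed was measured by ELISA and reported as % inhibition versus vehicle.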

Cytochrome P450 2C19 = Cytochrome P450 2C19 (Homo sapiens, UniProt P33261); assay: Inhibition of CYP2C19 in pooled human liver microsomes using mephenytoin as substrate in presence of NADPH incubated for 10 mins by LC-MS/MS analysis
[3] = In-vivo inhibition of 11beta-HSD1 activity in C57BL/6 mouse liver assessed as reduction in cortisone to-cortisol conversion at 10 mg/kg, po measured after 2 hrs by ELISA; format: functional; settings: C57BL/6, Liver
Cytochrome P450 3A4 = Cytochrome P450 3A4 (Homo sapiens, UniProt P08684); assay: Inhibition of CYP3A4 in pooled human liver microsomes using midazolam as substrate in presence of NADPH incubated for 10 mins by LC-MS/MS analysis
Mus musculus [4] = assay: Reduction in nonfasting blood glucose level in C57BL/6-Lep^ob (ob/ob) mouse at 300 mg/kg, po dosed once daily for 25 days relative to control; format: functional, organism-based; settings: time 25.0 day
In short: (§1)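 Eight-week-old male ob/ob mice were dosed orally once daily for 25 days with vehicle (sterile water, 0.5% methylcellulose, 1% Tween80), test compound 20 mg/kg, metformin 300 mg/kg, or the combination. Baseline postprandial glucose and HbA1c were checked from tail-vein blood. Changes in HbA1c and non-fasting blood glucose were expressed relative to the vehicle group.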

Mus musculus [5] = assay: Improvement in lipid profile in C57BL/6-Lep^ob (ob/ob) mouse assessed as LDL cholesterol level at 300 mg/kg, po dosed once daily for 25 days (reference value: 30.3 +/- 0.8 mg/dl); format: functional; settings: time 25 day
Mus musculus [6] = assay: Improvement in lipid profile in C57BL/6-Lep^ob (ob/ob) mouse assessed as total cholesterol level at 300 mg/kg, po dosed once daily for 25 days (reference value: 286.6 +/- 6.3 mg/dl); format: functional; settings: time 25 day
[7] = Reduction in HbA1c level in C57BL/6-Lep^ob (ob/ob) mouse at 300 mg/kg, po dosed once daily for 25 days relative to control; format: functional; design: scale not given: the % may be the effect or the level left; settings: time 25 day; in short: as §1
Mus musculus [8] = assay: Improvement in lipid profile in C57BL/6-Lep^ob (ob/ob) mouse assessed as triglyceride level at 300 mg/kg, po dosed once daily for 25 days (reference value: 90.9 +/- 5.5 mg/dl); format: functional; settings: time 25 day
[9] = Reduction in fasting plasma glucose in patient with type 2 diabetes exhibiting inadequate glycemic control with metformin alone dosed for 12 weeks during phase 2 trial; format: functional, Homo sapiens
[10] = Reduction in HbA1c in patient with type 2 diabetes exhibiting inadequate glycemic control with metformin alone dosed for 12 weeks during phase 2 trial; format: functional, Homo sapiens; design: scale not given: the % may be the effect or the level left
[11] = Reduction in HOMA-IR in patient with type 2 diabetes exhibiting inadequate glycemic control with metformin alone dosed for 12 weeks during phase 2 trial; format: functional, Homo sapiens; design: scale not given: the % may be the effect or the level left
[12] = biological target: T2, Nuclear receptor subfamily 1 group I member 2 (Homo sapiens, UniProt O75469); assay: Activation of PXR (unknown origin) at 10 uM relative to rifampicin; format: ADME
T2 sequence (O75469 whole entry): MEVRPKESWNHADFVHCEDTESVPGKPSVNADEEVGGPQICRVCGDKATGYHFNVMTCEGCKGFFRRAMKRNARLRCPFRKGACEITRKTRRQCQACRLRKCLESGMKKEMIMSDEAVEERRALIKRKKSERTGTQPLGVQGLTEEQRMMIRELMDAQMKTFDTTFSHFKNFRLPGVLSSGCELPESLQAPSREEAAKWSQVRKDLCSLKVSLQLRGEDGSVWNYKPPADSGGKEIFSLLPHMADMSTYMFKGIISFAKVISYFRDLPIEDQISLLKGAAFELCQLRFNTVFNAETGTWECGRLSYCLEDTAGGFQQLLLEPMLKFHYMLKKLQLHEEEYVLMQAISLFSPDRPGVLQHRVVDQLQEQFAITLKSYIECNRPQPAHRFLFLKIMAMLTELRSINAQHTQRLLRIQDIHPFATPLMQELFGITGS

[13] = biological target: 11-beta-hydroxysteroid dehydrogenase 1 (Homo sapiens, UniProt P28845); assay: Inhibition of human 11beta-HSD1 expressed in HEK293 cells using cortisone by ELISA
Sequence of 11-beta-hydroxysteroid dehydrogenase 1 (P28845 whole entry): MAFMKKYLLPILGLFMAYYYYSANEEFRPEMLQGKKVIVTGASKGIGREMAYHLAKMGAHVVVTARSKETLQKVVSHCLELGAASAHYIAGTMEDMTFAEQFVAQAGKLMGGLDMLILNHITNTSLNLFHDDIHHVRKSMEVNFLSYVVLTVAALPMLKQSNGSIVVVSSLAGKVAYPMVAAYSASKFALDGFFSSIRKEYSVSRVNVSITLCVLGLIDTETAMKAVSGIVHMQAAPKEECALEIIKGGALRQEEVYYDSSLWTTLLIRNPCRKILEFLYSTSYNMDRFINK

Sequence of Cytochrome P450 2C9 (P11712 whole entry): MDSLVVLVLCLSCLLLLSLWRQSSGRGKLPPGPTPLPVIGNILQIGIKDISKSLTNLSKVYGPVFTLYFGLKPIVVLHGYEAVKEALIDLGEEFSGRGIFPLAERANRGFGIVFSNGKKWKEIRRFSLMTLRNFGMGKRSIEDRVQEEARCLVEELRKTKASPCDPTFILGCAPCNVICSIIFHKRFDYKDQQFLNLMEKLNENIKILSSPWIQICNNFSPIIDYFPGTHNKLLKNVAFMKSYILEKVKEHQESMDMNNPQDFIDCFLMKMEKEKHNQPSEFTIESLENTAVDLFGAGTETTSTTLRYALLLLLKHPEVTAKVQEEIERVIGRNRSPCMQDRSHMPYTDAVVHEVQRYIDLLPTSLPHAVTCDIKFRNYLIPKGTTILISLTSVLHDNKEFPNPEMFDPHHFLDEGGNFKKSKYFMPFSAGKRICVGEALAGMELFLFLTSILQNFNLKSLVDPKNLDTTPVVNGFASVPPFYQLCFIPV
Sequence of Cytochrome P450 2D6 (P10635 whole entry): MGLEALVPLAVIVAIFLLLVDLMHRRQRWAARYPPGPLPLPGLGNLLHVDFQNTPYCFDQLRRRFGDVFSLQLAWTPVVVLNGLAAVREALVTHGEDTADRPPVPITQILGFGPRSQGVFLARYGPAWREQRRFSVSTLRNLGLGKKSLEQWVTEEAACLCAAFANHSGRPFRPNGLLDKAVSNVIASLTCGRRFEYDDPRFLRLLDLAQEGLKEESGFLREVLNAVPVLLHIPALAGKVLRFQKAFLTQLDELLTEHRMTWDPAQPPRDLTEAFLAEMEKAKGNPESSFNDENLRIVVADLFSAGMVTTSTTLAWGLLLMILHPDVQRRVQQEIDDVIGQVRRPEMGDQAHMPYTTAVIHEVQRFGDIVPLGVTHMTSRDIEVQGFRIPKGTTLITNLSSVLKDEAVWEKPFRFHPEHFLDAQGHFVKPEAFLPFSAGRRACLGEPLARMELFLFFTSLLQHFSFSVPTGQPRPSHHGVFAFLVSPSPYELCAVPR
Sequence of Cytochrome P450 3A4 (P08684 whole entry): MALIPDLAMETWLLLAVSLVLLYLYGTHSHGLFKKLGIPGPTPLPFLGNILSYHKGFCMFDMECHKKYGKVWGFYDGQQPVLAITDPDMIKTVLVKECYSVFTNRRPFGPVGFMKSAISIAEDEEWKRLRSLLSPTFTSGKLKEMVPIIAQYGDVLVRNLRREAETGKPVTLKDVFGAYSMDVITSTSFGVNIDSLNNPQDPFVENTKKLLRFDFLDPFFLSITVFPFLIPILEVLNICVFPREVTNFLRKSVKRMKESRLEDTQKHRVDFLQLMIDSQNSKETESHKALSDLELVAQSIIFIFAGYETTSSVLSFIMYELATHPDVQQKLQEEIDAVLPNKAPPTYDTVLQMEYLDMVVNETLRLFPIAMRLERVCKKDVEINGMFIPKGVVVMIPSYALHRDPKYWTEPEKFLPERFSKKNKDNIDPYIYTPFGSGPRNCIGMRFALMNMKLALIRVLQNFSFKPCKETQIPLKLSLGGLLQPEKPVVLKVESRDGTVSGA
Sequence of Cytochrome P450 2C19 (P33261 whole entry): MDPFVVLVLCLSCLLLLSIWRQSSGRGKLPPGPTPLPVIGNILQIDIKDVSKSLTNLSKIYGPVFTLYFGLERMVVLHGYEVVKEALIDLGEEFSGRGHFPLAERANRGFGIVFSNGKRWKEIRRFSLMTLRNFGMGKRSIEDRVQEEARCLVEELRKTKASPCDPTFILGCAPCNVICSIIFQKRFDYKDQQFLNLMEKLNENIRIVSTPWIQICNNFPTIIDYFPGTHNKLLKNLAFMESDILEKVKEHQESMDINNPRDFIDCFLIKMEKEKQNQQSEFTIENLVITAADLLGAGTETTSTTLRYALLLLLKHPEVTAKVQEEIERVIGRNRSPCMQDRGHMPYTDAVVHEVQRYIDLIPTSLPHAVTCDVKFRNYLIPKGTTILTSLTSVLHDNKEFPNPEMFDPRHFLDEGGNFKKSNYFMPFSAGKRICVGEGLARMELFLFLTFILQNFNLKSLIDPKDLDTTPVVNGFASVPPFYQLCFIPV

SMILES | remaining at 0.5 h [1] [%] | inhibition in vivo at 10 mg/kg [2] [%] | inhibition in vivo at 10 mg/kg [3] [%] | also measured
C[C@@H]1CN(c2ccc(S(C)(=O)=O)cc2)CCN1c1nccc(C(=O)NC2C3CC4CC2CC(O)(C4)C3)n1 (stereo partly specified) | 92 | 81 | 48 | IC50 (Cytochrome P450 2C9): > 10 µM; IC50 (Cytochrome P450 1A2): > 10 µM; IC50 (Cytochrome P450 2D6): > 10 µM; IC50 (Cytochrome P450 2C19): > 10 µM; IC50 (Cytochrome P450 3A4): > 10 µM
C[C@@H]1CN(c2ccc(S(N)(=O)=O)cc2)CCN1c1cccc(C(=O)NC2C3CC4CC2CC(O)(C4)C3)n1 (stereo partly specified) | 65 | 11 | 0 | –
C[C@@H]1CN(c2ccc(C(N)=O)nc2)CCN1c1cccc(C(=O)NC2C3CC4CC2CC(O)(C4)C3)n1 (stereo partly specified) | 23 | – | – | –
CNC(=O)c1ccc(N2CCN(c3cccc(C(=O)NC4C5CC6CC4CC(O)(C6)C5)n3)[C@H](C)C2)cc1 (stereo partly specified) | 61 | 34 | 0 | –
C[C@@H]1CN(c2ccc(C(=O)O)cc2)CCN1c1cccc(C(=O)NC2C3CC4CC2CC(O)(C4)C3)n1 (stereo partly specified) | 71 | – | – | –
CN(C)C(=N)NC(=N)N [METFORMIN] | – | – | – | Activity (Mus musculus [4]): inactive; Activity (Mus musculus [5]): 23.9 mg/dL; Activity (Mus musculus [6]): 252.6 mg/dL; Activity [7]: 0.7%; Activity (Mus musculus [8]): 99.9 mg/dL
C[C@@H]1CN(c2c(F)cc(S(C)(=O)=O)cc2F)CCN1c1nccc(C(=O)NC2C3CC4CC2CC(O)(C4)C3)n1 (stereo partly specified) | 95 | – | – | –
O=C(NC1CCCCC1)[C@H]1CCCN(S(=O)(=O)c2cccc(Cl)c2)C1 | – | – | – | Activity [9]: 24 mg/dL; Activity [10]: 0.6%; Activity [11]: 24%
C[C@@H]1CN(c2ccc(C(F)(F)F)cc2)CCN1c1nccc(C(=O)NC2C3CC4CC2CC(O)(C4)C3)n1 (stereo partly specified) | 90 | – | – | –
Cc1cc(S(C)(=O)=O)ccc1N1CCN(c2nccc(C(=O)NC3C4CC5CC3CC(O)(C5)C4)n2)[C@H](C)C1 (stereo partly specified) | 90 | 77 | 64 | –
C[C@@H]1CN(c2ccc(C(N)=O)cc2)CCN1c1cccc(C(=O)NC2C3CC4CC2CC(O)(C4)C3)n1 (stereo partly specified) | 57 | 26 | 0 | –
C[C@@H]1CN(c2ccc(C(C)(C)O)nc2)CCN1c1cccc(C(=O)NC2C3CC4CC2CC(O)(C4)C3)n1 (stereo partly specified) | 76 | 87 | 63 | –
C[C@@H]1CN(c2ccc(C#N)cc2)CCN1c1nccc(C(=O)NC2C3CC4CC2CC(O)(C4)C3)n1 (stereo partly specified) | 86 | 12 | 6 | –
C[C@@H]1CN(c2ccc(C(C)(C)O)cc2F)CCN1c1nccc(C(=O)NC2C3CC4CC2CC(O)(C4)C3)n1 (stereo partly specified) | 98 | 74 | 43 | –
C[C@@H]1CN(c2cc(F)c(S(C)(=O)=O)cc2F)CCN1c1nccc(C(=O)NC2C3CC4CC2CC(O)(C4)C3)n1 (stereo partly specified) | 92 | 85 | 80 | –
C[C@@H]1CN(c2ccc(C(C)(C)O)cc2)CCN1c1nccc(C(=O)NC2C3CC4CC2CC(O)(C4)C3)n1 (stereo partly specified) | 99 | 46 | 32 | –
C[C@@H]1CN(c2ccc(F)cc2)CCN1c1nccc(C(=O)NC2C3CC4CC2CC(O)(C4)C3)n1 (stereo partly specified) | 82 | – | – | –
C[C@@H]1CN(c2ccc(S(C)(=O)=O)cc2Cl)CCN1c1nccc(C(=O)NC2C3CC4CC2CC(O)(C4)C3)n1 (stereo partly specified) | 96 | 82 | 77 | –
CCS(=O)(=O)c1ccc(N2CCN(c3nccc(C(=O)NC4C5CC6CC4CC(O)(C6)C5)n3)[C@H](C)C2)c(F)c1 (stereo partly specified) | 91 | 82 | 79 | –
CNS(=O)(=O)c1ccc(N2CCN(c3cccc(C(=O)NC4C5CC6CC4CC(O)(C6)C5)n3)[C@H](C)C2)cc1 (stereo partly specified) | 83 | 33 | 12 | –
C[C@@H]1CN(c2ccc(S(C)(=O)=O)cc2)CCN1c1cccc(C(=O)NC2C3CC4CC2CC(O)(C4)C3)n1 (stereo partly specified) | 97 | 86 | 70 | IC50 (Cytochrome P450 2C9): > 10 µM; IC50 (Cytochrome P450 1A2): > 10 µM; IC50 (Cytochrome P450 2D6): > 10 µM; Activity [12]: 32.7%; IC50 (Cytochrome P450 2C19): 3.7 µM; IC50 (Cytochrome P450 3A4): 0.97 µM; IC50 [13]: 0.0031 µM
CNC(=O)c1ccc(N2CCN(c3cccc(C(=O)NC4C5CC6CC4CC(O)(C6)C5)n3)[C@H](C)C2)cn1 (stereo partly specified) | 66 | 85 | 52 | IC50 (Cytochrome P450 2C9): > 10 µM; IC50 (Cytochrome P450 1A2): > 10 µM; IC50 (Cytochrome P450 2D6): > 10 µM; IC50 (Cytochrome P450 2C19): 0.7 µM; IC50 (Cytochrome P450 3A4): > 10 µM
C[C@@H]1CN(c2ccc(Cl)cc2)CCN1c1nccc(C(=O)NC2C3CC4CC2CC(O)(C4)C3)n1 (stereo partly specified) | 78 | – | – | –
